Experimental data from ChEMBL document CHEMBL2040826, “Design, synthesis and antiviral activity of novel pyridazines” (Eur J Med Chem, 2012).

Key:
[1] = Cytotoxicity against human TZM-bl cells at 10 uM after 48 hrs by MTT assay; format: cell-based
[2] = system: Human immunodeficiency virus; assay: Antiviral activity against HIV infected in human TZM-bl cells at 10 uM after 48 hrs by measuring luciferase activity by luminometer analysis; format: functional; conditions: Human immunodeficiency virus 1, TZM-bl
In short: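 TZM-bl cells seeded at 10⁴ cells/well; samples (from DMSO stocks) added next day, then pseudotyped HIV; final DMSO 2%. Incubated 48 h at 37 °C in humidified CO₂. Steady-glow luciferase substrate added, lysis 20 min in dark, luminescence read. AZT and MK-0518 as positive controls; expressed as percent inhibition.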

Tobacco mosaic virus [3] = assay: In vivo antiviral activity against TMV assessed as protection effect at 500 ug/ml; format: functional
Tobacco mosaic virus [4] = assay: In vivo antiviral activity against TMV assessed as inactivation effect at 500 ug/ml; format: functional
Tobacco mosaic virus [5] = assay: In vitro antiviral activity against TMV at 500 ug/ml; format: functional
Tobacco mosaic virus [6] = assay: In vivo antiviral activity against TMV assessed as curative effect at 500 ug/ml; format: functional

Structure (SMILES) | Activity [1] | inhibition at 10 µM [2] | Activity (Tobacco mosaic virus [3]) | Activity (Tobacco mosaic virus [4]) | inhibition at 500 µg/mL (Tobacco mosaic virus [5]) | Activity (Tobacco mosaic virus [6])
COC(=O)c1c(C(F)(F)F)nn(-c2ccccc2)c(=O)c1O | Non-toxic | -0.75% | 11.4% | 18.9% | 15.5% | 10.7%
O=c1c(O)cc(C(F)(F)F)nn1-c1ccccc1 | Non-toxic | 6.33% | 7.6% | 0% | 0% | 14.8%
COC(=O)c1c(C(F)(F)F)nn(-c2ccccc2)c(=O)c1OC | Non-toxic | 5.9% | 19.2% | 16.5% | 20% | 12.5%
O=C(NCc1ccc(F)cc1)c1c(C(F)(F)F)nn(-c2ccccc2)c(=O)c1O | Non-toxic | 27.9% | 32.6% | 36.7% | 38.5% | 30.2%
COC(=O)c1c(C(F)(F)F)nn(-c2ccc(F)cc2)c(=O)c1O | Non-toxic | 1.3% |  |  |  | 
O=c1c(O)cc(C(F)(F)F)nn1-c1ccc(F)cc1 | Non-toxic | -11.6% |  |  |  | 
COC(=O)c1c(C(F)(F)F)nn(-c2ccc(F)cc2)c(=O)c1OC | Non-toxic | 7.34% | 11.7% | 7.5% | 22.5% | 18.6%
O=C(NCc1ccc(F)cc1)c1c(C(F)(F)F)nn(-c2ccc(F)cc2)c(=O)c1O | Non-toxic | 19.5% | 15.6% | 10.3% | 18.6% | 17.4%
O=C(NCc1ccc(F)cc1)c1c(C(F)(F)F)nn(-c2ccc(F)cc2)c(=O)c1NCc1ccc(F)cc1 | Non-toxic | 19.5% | 31.3% | 30.2% | 28.5% | 34%
COC(=O)c1c(C(F)(F)F)nn(Cc2ccc(F)cc2)c(=O)c1OC | Non-toxic | 13.9% | 20.2% | 11.2% | 27.5% | 10.3%
O=C(NCc1ccc(F)cc1)c1c(C(F)(F)F)nn(Cc2ccc(F)cc2)c(=O)c1O | Non-toxic | 29.3% | 28.3% | 21.4% | 30% | 21.7%
COC(=O)c1c(C(F)(F)F)nn(Cc2ccccn2)c(=O)c1O | Non-toxic | 5.41% | 16.7% | 18.3% | 21.3% | 9.3%
COC(=O)c1c(C(F)(F)F)nn(Cc2ccccn2)c(=O)c1OC | Non-toxic | 20.2% | 15.2% | 0% | 0% | 0%
O=C(NCc1ccc(F)cc1)c1c(C(F)(F)F)nn(Cc2ccccn2)c(=O)c1O | Non-toxic | 2.99% | 18.6% | 5.2% | 10% | 7.6%
COC(=O)c1c(C(F)(F)F)nn(Cc2cccnc2)c(=O)c1OC | Non-toxic | 19.5% |  |  |  | 
O=C(NCc1ccc(F)cc1)c1c(C(F)(F)F)nn(Cc2cccnc2)c(=O)c1O | Non-toxic | 7.31% | 18.9% | 18.2% | 7.5% | 12.8%
COC(=O)c1c(C(F)(F)F)nn(CC2CCCO2)c(=O)c1OC (stereo unspecified) | Non-toxic | 9.3% | 10.3% | 19.7% | 13.6% | 0%

Structure (SMILES) | Activity [1] | inhibition at 10 µM [2] | Activity (Tobacco mosaic virus [3]) | Activity (Tobacco mosaic virus [4]) | inhibition at 500 µg/mL (Tobacco mosaic virus [5]) | Activity (Tobacco mosaic virus [6])
O=C(NCc1ccc(F)cc1)c1c(C(F)(F)F)nn(CC2CCCO2)c(=O)c1O (stereo unspecified) | Non-toxic | -3.02% | 0% | 13.2% | 0% | 0%
COC(=O)c1c(C(F)(F)F)nn(Cc2ccco2)c(=O)c1OC | Non-toxic | -3.39% | 0% | 0% | 8.5% | 7.2%
O=C(NCc1ccc(F)cc1)c1c(C(F)(F)F)nn(Cc2ccco2)c(=O)c1O | Non-toxic | 13% |  |  |  | 
COC(=O)c1c(C(F)(F)F)nn(Cc2cccs2)c(=O)c1OC | Non-toxic | 37% | 10% | 15.1% | 12.4% | 19.5%
O=C(NCc1ccc(F)cc1)c1c(C(F)(F)F)nn(Cc2cccs2)c(=O)c1O | Non-toxic | -7.5% | 0% | 0% | 0% | 14.2%
O=C(NCc1ccc(F)cc1)c1c(C(F)(F)F)nn(Cc2cccs2)c(=O)c1NCc1ccc(F)cc1 | Non-toxic | 12.7% | 24.7% | 19.5% | 30% | 23.6%
COC(=O)c1c(C(F)(F)F)nn(C)c(=O)c1OC | Non-toxic | -4% | 20.5% | 27.3% | 25% | 26.5%
Cn1nc(C(F)(F)F)c(C(=O)NCc2ccc(F)cc2)c(O)c1=O | Non-toxic | -3.5% | 32.8% | 25.4% | 19.6% | 28.4%
Cn1nc(C(F)(F)F)c(C(=O)NCc2ccc(F)cc2)c(NCc2ccc(F)cc2)c1=O | Non-toxic | 53.5% | 17.5% | 23.9% | 8.6% | 11.3%
COC(=O)c1c(C(F)(F)F)nn(C/C=C/c2ccccc2)c(=O)c1OC | Non-toxic | -19.4% | 22.9% | 23.7% | 20.3% | 29.8%
O=C(NCc1ccc(F)cc1)c1c(C(F)(F)F)nn(C/C=C/c2ccccc2)c(=O)c1O | Non-toxic | -27.2% | 12.2% | 0% | 18.4% | 10.2%
COC(=O)c1c(C(F)(F)F)nn(C(C)(C)C)c(=O)c1OC | Non-toxic | -6.5% | 5.7% | 0% | 0% | 6.3%
CC(C)(C)n1nc(C(F)(F)F)cc(NCc2ccc(F)cc2)c1=O | Non-toxic | 41.9% | 30.2% | 15.3% | 26.2% | 20.2%
CC(C)(C)n1nc(C(F)(F)F)cc(O)c1=O | Non-toxic | -11.6% | 23.1% | 18.6% | 31.7% | 27.2%
Cc1nnc(C(=O)NC(C)(C)c2nc(C(=O)NCc3ccc(F)cc3)c(O)c(=O)n2C)o1 [RALTEGRAVIR POTASSIUM] |  | 95.1% |  |  |  | 
NC(=O)c1ncn([C@@H]2O[C@H](CO)[C@@H](O)[C@H]2O)n1 [RIBAVIRIN] |  |  | 39.6% | 34.2% | 38.5% | 32.7%
Cc1cn([C@H]2C[C@H](N=[N+]=[N-])[C@@H](CO)O2)c(=O)[nH]c1=O [ZIDOVUDINE] |  | 100% |  |  |  | 
